The values that follow come from ChEMBL document CHEMBL4038340, “Development of Novel Peptide-Based Michael Acceptors Targeting Rhodesain and Falcipain-2 for the Treatment of Neglected Tropical Diseases (NTDs)” (J Med Chem, 2017).

One data set concerns the target T1, Falcipain 2 (Plasmodium falciparum, UniProt Q9N6S8).
T1 sequence (Q9N6S8 whole entry): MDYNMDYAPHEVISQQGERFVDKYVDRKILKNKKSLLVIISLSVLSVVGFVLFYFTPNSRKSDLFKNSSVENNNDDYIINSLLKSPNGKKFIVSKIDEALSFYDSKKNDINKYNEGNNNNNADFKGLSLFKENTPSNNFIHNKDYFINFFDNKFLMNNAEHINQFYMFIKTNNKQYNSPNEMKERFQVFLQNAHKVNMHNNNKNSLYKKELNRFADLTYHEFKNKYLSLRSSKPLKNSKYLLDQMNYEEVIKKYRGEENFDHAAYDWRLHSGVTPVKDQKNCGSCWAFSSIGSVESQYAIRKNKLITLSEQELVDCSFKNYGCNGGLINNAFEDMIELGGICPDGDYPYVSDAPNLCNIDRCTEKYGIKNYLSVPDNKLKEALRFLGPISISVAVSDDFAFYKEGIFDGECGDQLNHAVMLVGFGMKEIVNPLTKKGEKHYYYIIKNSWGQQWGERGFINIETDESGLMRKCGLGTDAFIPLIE
Briefly: Inhibition of recombinant Plasmodium falciparum falcipain-2 expressed in Escherichia coli M15(pREP4) using Cbz-Phe-Arg-AMC as substrate by fluorescence assay.

The target of another data set is Rhodesain (Trypanosoma brucei rhodesiense, UniProt Q95PM0). Kind of data set: Inhibition of recombinant Trypanosoma brucei rhodesiense rhodesain expressed in Pichia pastoris using Cbz-Phe-Arg-AMC as substrate after 30 min by fluorescence assay. In a few lines: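 Recombinant rhodesain with fluorogenic Cbz-Phe-Arg-AMC substrate. Compounds were first screened at a fixed 50 µM, with DMSO as negative control and an irreversible clan CA cysteine-protease inhibitor as positive control. Continuous assays at seven inhibitor concentrations, from minimally to fully inhibitory, gave kinac (min-1) and Ki, with k2nd = kinac/Ki (M-1 min-1).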

A short description of data set [1]: Cytotoxicity against human HeLa cells assessed as decrease in cell viability after 48 hrs by MTT assay. The data set is classed as cell-based.
Data set [2] has as its system Trypanosoma brucei brucei. Kind of data set: Inhibition of trypanothione synthetase in blood stream of Trypanosoma brucei brucei assessed as cellular content of free trypanothione at 3 uM after 24 hrs by HPLC analysis (reference value: 340 uM). In a few lines: (§1)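 Bloodstream-form T. brucei were seeded at 1 x10^5 cells/ml and treated for 24 h, with untreated cells as control. Free thiols (GSH, T(SH)2), and free thiols plus disulfides (GSSG, TS2), were labelled with monobromobimane and quantified by HPLC. Values are mean ± SD of three independent experiments.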

Data set [3] has as its system Trypanosoma brucei brucei. Briefly: Effect on protein bound glutathione level in blood stream of Trypanosoma brucei brucei. It is filed as functional.
Data set [4] addresses T2, Procathepsin L (Homo sapiens, UniProt P07711). Briefly: Inhibition of human cathepsin L assessed as first order rate constant using Cbz-Phe-Arg-AMC as substrate after 10 mins by fluorescence assay.
Target sequence in this assay (P07711 114-333 limits assumed): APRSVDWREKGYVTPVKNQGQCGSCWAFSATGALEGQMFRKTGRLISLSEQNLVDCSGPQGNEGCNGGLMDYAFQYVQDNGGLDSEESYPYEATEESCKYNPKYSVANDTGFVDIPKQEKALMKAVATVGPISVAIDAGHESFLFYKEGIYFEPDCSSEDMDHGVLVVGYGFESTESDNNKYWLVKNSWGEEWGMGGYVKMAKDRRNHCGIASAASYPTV
Data set [5] addresses T2, Procathepsin L. Briefly: Inhibition of human cathepsin L using Cbz-Phe-Arg-AMC as substrate after 10 mins by fluorescence assay.
Target sequence in this assay (P07711 whole entry): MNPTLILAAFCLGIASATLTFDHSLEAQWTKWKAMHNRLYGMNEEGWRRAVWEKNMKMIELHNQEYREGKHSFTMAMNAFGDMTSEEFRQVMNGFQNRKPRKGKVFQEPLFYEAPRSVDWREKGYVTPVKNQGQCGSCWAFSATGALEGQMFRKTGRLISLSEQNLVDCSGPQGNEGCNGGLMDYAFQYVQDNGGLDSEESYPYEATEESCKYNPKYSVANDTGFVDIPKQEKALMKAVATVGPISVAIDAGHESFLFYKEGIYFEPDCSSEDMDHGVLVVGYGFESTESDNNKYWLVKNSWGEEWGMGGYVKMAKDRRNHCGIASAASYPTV
Data set [6] deals with Rhodesain (Trypanosoma brucei rhodesiense) (UniProt Q95PM0). Kind of data set: Inhibition of recombinant Trypanosoma brucei rhodesiense rhodesain expressed in Pichia pastoris assessed as first order rate constant using Cbz-Phe-Arg-AMC as substrate after 30 mins by fluorescence assay. In a few lines:
(§2)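 Recombinant rhodesain with fluorogenic substrate Cbz-Phe-Arg-AMC. Preliminary screen at a fixed inhibitor concentration of 50 µM. Equal volume of DMSO served as negative control and E-64 as irreversible positive control. Active compounds went on to continuous assays at seven concentrations, from minimally to fully inhibitory, giving kinac (min-1), Ki (nM) and k2nd = kinac/Ki (M-1 min-1).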

Data set [7] has the same target. Kind of data set: Inhibition of recombinant Trypanosoma brucei rhodesiense rhodesain expressed in Pichia pastoris assessed as second order rate constant using Cbz-Phe-Arg-AMC as substrate after 30 mins by fluorescence assay. In a few lines:
as §2

The subject of another data set is Plasmodium falciparum. Briefly: Antiparasitic activity against Plasmodium falciparum W2 after 48 hrs by YOYO-1 probe-based flow cytometry. The data set is classed as functional. The note with it: W2, 48 h.
The nature of data set [8]: Selectivity index, ratio of CC50 for human HeLa cells to EC50 for Trypanosoma brucei brucei 449 for 48 hrs. It is filed as toxicity, cell-based. The note with it: read-out: Ratio CC50/EC50.
Data set [9] deals with Trypanosoma brucei brucei. Kind of data set: Antiparasitic activity against bloodstream form of Trypanosoma brucei brucei 449 after 24 hrs by ATPlite assay. The data set is classed as functional. The note with it: Trypanosoma brucei, 449, 24 h.
Data set [10] concerns Trypanosoma brucei brucei. Briefly: Antiparasitic activity against bloodstream form of Trypanosoma brucei brucei 449 after 48 hrs by ATPlite assay. The note with it: Trypanosoma brucei, 449, 48 h. It is filed as functional.
Data set [11] relates to Trypanosoma brucei brucei. Briefly: Inhibition of trypanothione synthetase in blood stream of Trypanosoma brucei brucei assessed as cellular content of free trypanothione after 24 hrs by HPLC analysis. The method in brief: as §1
The test system of data set [12] is Trypanosoma brucei brucei. Briefly: Effect on glutathione level in blood stream of Trypanosoma brucei brucei at 3 uM after 24 hrs by HPLC analysis. The data set is classed as functional. The method in brief: as §1
Data set [13] concerns the target T2, Procathepsin L. Kind of data set: Inhibition of human cathepsin L assessed as second order rate constant using Cbz-Phe-Arg-AMC as substrate after 10 mins by fluorescence assay.
Target sequence in this assay (P07711 114-333 limits assumed): as the sequence (P07711 114-333 limits assumed) above
The target of data set [14] is Rhodesain (Trypanosoma brucei rhodesiense) (UniProt Q95PM0). Kind of data set: Inhibition of recombinant Trypanosoma brucei rhodesiense rhodesain expressed in Pichia pastoris using Cbz-Phe-Arg-AMC as substrate at 50 uM after 30 mins by fluorescence assay. In a few lines: as §2

Activity calls are given as the source filed them. No cut-off for these calls is given here.

Rhodesain (Trypanosoma brucei rhodesiense), sequence (Q95PM0 1-450): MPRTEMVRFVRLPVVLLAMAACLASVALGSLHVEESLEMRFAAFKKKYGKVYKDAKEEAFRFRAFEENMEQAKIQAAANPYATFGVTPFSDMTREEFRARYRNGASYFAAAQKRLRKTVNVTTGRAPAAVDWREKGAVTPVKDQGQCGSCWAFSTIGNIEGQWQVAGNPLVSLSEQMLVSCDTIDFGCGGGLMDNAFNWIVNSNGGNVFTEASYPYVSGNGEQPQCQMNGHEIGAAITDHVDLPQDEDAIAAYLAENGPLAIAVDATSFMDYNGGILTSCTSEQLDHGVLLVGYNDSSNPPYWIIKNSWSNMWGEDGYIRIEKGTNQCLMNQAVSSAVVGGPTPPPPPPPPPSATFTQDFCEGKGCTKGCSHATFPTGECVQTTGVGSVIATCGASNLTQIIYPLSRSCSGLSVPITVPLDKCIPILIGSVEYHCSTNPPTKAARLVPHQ
Rhodesain, sequence (Q95PM0 whole entry): as the sequence (Q95PM0 1-450) above

Turning to `CC(=O)/C=C/[C@H](CCc1ccccc1)NC(=O)[C@H](Cc1ccccc1)NC(=O)OCc1ccccc1`, on Falcipain 2, the IC50 came out at 3.01 µM. For the same compound, the Ki amounted to 0.038 nM at Rhodesain and 0.0004 µM on Procathepsin L [5]. Moreover, the CC50 at 48 h in [1] worked out at 7.9 µM. Besides, the Activity in data set [2] is 160 µM; in [12] it was “Dose-dependent effect”. Moreover, in [3], the outcome was inactive. In addition, the Kinact on Procathepsin L [4] was found to be 0.002 min⁻¹; in data set [6], 0.00255 min⁻¹. The K was 67000 ×10³ /M/min in data set [7] and 5750 ×10³ /M/min on Procathepsin L [13]. In addition, the EC50 with Plasmodium falciparum worked out at 7.03 µM; in data set [9] it was 3.18 µM; in [10] it was 2.97 µM. Also, the selectivity ratio at 48 h in data set [8] is 2.6. Moreover, in data set [11], the inhibition entry is “Dose-dependent effect”.

`CC(C)C[C@H](NC(=O)OCc1ccc([N+](=O)[O-])cc1)C(=O)N[C@H](/C=C/C#N)CCc1ccccc1`: the IC50 at Falcipain 2 was above 50 µM. Also, the inhibition entry in data set [14] was “inactive”. In addition, the EC50 in the data set on Plasmodium falciparum is above 10 µM.
